Measured values: ChEMBL document CHEMBL2390903, “Anti-tubercular agents. Part 7: a new class of diarylpyrrole-oxazolidinone conjugates as antimycobacterial agents” (Eur J Med Chem, 2013)
≈ marks a conversion by molar mass, not a printed value.

Key:
[1] = tested on: Staphylococcus aureus; assay: Antibacterial activity against Staphylococcus aureus MTCC 96 assessed as growth inhibition after 24 hrs by agar dilution method; type: functional; settings: MTCC 96, 24 h
[2] = tested on: Staphylococcus; assay: Antibacterial activity against 16-membered ring macrolide- lincosamide-streptogramin B-resistant Staphylococcus MTCC 2940 assessed as growth inhibition after 24 hrs by agar dilution method; type: functional; settings: MTCC 2940, 24 h
[3] = tested on: Pseudomonas aeruginosa; assay: Antibacterial activity against Pseudomonas aeruginosa MTCC 2453 assessed as growth inhibition after 24 hrs by agar dilution method; type: functional; settings: MTCC 2453, 24 h
[4] = tested on: Staphylococcus; assay: Antibacterial activity against 16-membered ring macrolide- lincosamide-streptogramin B-resistant Staphylococcus MTCC 2940 assessed as growth inhibition at 20 ug/mL after 24 hrs; type: functional; settings: MTCC 2940, 24 h, read-out: IZ
[5] = tested on: Mycobacterium tuberculosis; assay: Antitubercular activity against Mycobacterium tuberculosis H37Rv assessed as growth inhibition after 2 to 3 weeks by broth microdilution method; type: functional
Summary of the method: (§1)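 Primary screen of all compounds against H37Rv at a single concentration in triplicate by microplate dilution. Actives then went to MIC determination by broth microdilution against H37Rv, rifampicin-resistant and XDR-1 isolates. Plates incubated 2–3 weeks at 37 °C in a CO2 incubator. MIC read visually as absence of growth turbidity. Rifampicin and linezolid served as reference drugs.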

[6] = tested on: Micrococcus luteus; assay: Antibacterial activity against Micrococcus luteus MTCC 2470 assessed as growth inhibition at 20 ug/mL after 24 hrs; type: functional; settings: MTCC 2470, 24 h, read-out: IZ
[7] = tested on: Micrococcus luteus; assay: Antibacterial activity against Micrococcus luteus MTCC 2470 assessed as growth inhibition after 24 hrs by agar dilution method; type: functional; settings: MTCC 2470, 24 h
[8] = tested on: Escherichia coli; assay: Antibacterial activity against Escherichia coli MTCC 739 assessed as growth inhibition after 24 hrs by agar dilution method; type: functional; settings: MTCC 739, 24 h
[9] = tested on: Bacillus subtilis; assay: Antibacterial activity against Bacillus subtilis MTCC 121 assessed as growth inhibition at 20 ug/mL after 24 hrs; type: functional; settings: MTCC 121, 24 h, read-out: IZ
[10] = tested on: Bacillus subtilis; assay: Antibacterial activity against Bacillus subtilis MTCC 121 assessed as growth inhibition after 24 hrs by agar dilution method; type: functional; settings: MTCC 121, 24 h
[11] = tested on: Mycobacterium tuberculosis; assay: Antitubercular activity against Mycobacterium tuberculosis XDR-1 assessed as growth inhibition after 2 to 3 weeks by broth microdilution method; type: functional; summary of the method: as §1
[12] = tested on: Staphylococcus aureus; assay: Antibacterial activity against Staphylococcus aureus MTCC 96 assessed as growth inhibition at 20 ug/mL after 24 hrs; type: functional; settings: MTCC 96, 24 h, read-out: IZ
[13] = Selectivity index, ratio of IC50 for mouse J744 cells to MIC for Mycobacterium tuberculosis H37Rv; type: functional
[14] = Cytotoxicity against mouse J744 cells assessed as growth inhibition at 40 ug/mL after 24 hrs by MTT assay relative to control; type: cell-based; settings: read-out: GI
Summary of the method: (§2)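 Mouse J-774 macrophages exposed to test material (40) in RPMI with 10% FCS for 24 h at 37 °C under CO2. MTT then added with a further 3 h incubation. Formazan absorbance read at […]. Percent cytotoxicity calculated relative to untreated cells.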

[15] = Cytotoxicity against mouse J744 cells assessed as growth inhibition after 24 hrs by MTT assay; type: cell-based; settings: J744, 24 h; summary of the method: as §2
[16] = tested on: Bacillus subtilis; assay: Antibacterial activity against Bacillus subtilis MTCC 121 assessed as growth inhibition at 20 mg/mL after 24 hrs; type: functional; settings: MTCC 121, 24 h, read-out: IZ
[17] = tested on: Staphylococcus; assay: Antibacterial activity against 16-membered ring macrolide- lincosamide-streptogramin B-resistant Staphylococcus MTCC 2940 assessed as growth inhibition at 20 mg/mL after 24 hrs; type: functional; settings: MTCC 2940, 24 h, read-out: IZ

Compound	MIC [1] [µg/mL]	MIC [2] [µg/mL]	MIC [3] [µg/mL]	zone of inhibition at 20 µg/mL [4] [mm]	MIC [5] [µg/mL]	zone of inhibition at 20 µg/mL [6] [mm]	MIC [7] [µg/mL]	MIC [8] [µg/mL]	zone of inhibition at 20 µg/mL [9] [mm]	MIC [10] [µg/mL]	MIC [11] [µg/mL]	zone of inhibition at 20 µg/mL [12] [mm]	Selectivity Index [13]	inhibition at 24 h, 40 ug/mL [14] [%]	IC50 [15] [µM]	zone of inhibition at 20000 µg/mL [16] [mm]	zone of inhibition at 20000 µg/mL [17] [mm]
CC(=O)NC[C@H]1CN(c2ccc(N3CCN(Cc4cc(-c5cccc(Cl)c5)n(-c5ccccc5F)c4C)CC3)c(F)c2)C(=O)O1	0.5 (≈ 0.788 µM)	2 (≈ 3.15 µM)	> 40	23	8 (≈ 12.6 µM)	27	1.5 (≈ 2.37 µM)	> 40	18	1.5 (≈ 2.37 µM)	> 16	18	–	–	–	–	–
CC(=O)NC[C@H]1CN(c2ccc(N3CCN(Cc4cc(-c5ccc(C(C)C)cc5)n(-c5ccc(F)cc5F)c4C)CC3)c(F)c2)C(=O)O1	2 (≈ 3.03 µM)	6 (≈ 9.09 µM)	> 40	15	4 (≈ 6.06 µM)	18	3 (≈ 4.55 µM)	> 40	12	1.5 (≈ 2.27 µM)	16 (≈ 24.3 µM)	16	>10	40.2	> 40	–	–
CC(=O)NC[C@H]1CN(c2ccc(N3CCN(Cc4cc(-c5ccccc5C)n(-c5ccc(F)cc5)c4C)CC3)c(F)c2)C(=O)O1	1.5 (≈ 2.44 µM)	5 (≈ 8.15 µM)	> 40	–	–	–	1.5 (≈ 2.44 µM)	> 40	–	3 (≈ 4.89 µM)	–	–	–	–	–	–	–
Cc1ccccc1-c1cc(CN2CCN(c3ccc(N4C[C@H](Cn5cc(-c6cncn6C)nn5)OC4=O)cc3F)CC2)c(C)n1-c1ccc(F)cc1	10 (≈ 14.2 µM)	> 30	> 40	–	2 (≈ 2.84 µM)	–	> 30	> 40	–	> 30	8 (≈ 11.4 µM)	–	>10	49.3	> 40	–	–
Cc1c(CN2CCN(c3ccc(N4C[C@H](Cn5cc(-c6ccccc6)nn5)OC4=O)cc3F)CC2)cc(-c2cccc(Cl)c2)n1-c1ccccc1F	> 40	10 (≈ 13.9 µM)	> 40	–	> 16	–	8 (≈ 11.1 µM)	> 40	–	> 40	> 16	–	–	–	–	–	–
Cc1c(CN2CCN(c3ccc(N4C[C@H](Cn5cc(-c6ccccc6)nn5)OC4=O)cc3F)CC2)cc(-c2ccc(Cl)c(F)c2)n1-c1ccc(OC(F)(F)F)cc1	> 40	> 40	> 40	–	> 16	–	8 (≈ 9.95 µM)	> 40	–	> 40	> 16	–	–	–	–	–	–
Cc1ccc(-c2cc(CN3CCN(c4ccc(N5C[C@H](Cn6cc(-c7ccccc7)nn6)OC5=O)cc4F)CC3)c(C)n2-c2ccc(Cl)c(Cl)c2)cc1	8 (≈ 10.7 µM)	9 (≈ 12 µM)	> 40	19	> 16	17	0.5 (≈ 0.666 µM)	> 40	14	2.5 (≈ 3.33 µM)	> 16	21	–	–	–	–	–
Cc1c(CN2CCN(c3ccc(N4C[C@H](Cn5cc(-c6ccccc6)nn5)OC4=O)cc3F)CC2)cc(-c2ccc(F)cc2F)n1-c1cc(F)ccc1Br	–	–	–	–	> 16	–	–	–	–	–	> 16	–	–	–	–	–	–
Cc1cccc(-c2cn(C[C@H]3CN(c4ccc(N5CCN(Cc6cc(-c7ccccc7C)n(-c7ccc(F)cc7)c6C)CC5)c(F)c4)C(=O)O3)nn2)c1	> 40	> 40	> 40	–	> 16	–	> 40	> 40	–	9 (≈ 12.6 µM)	> 16	–	–	–	–	–	–
CC(=O)NC[C@H]1CN(c2ccc(N3CCN(Cc4cc(-c5ccc(F)cc5F)n(-c5cc(F)ccc5Br)c4C)CC3)c(F)c2)C(=O)O1	3 (≈ 4.2 µM)	5 (≈ 7 µM)	> 40	18	8 (≈ 11.2 µM)	19	5 (≈ 7 µM)	> 40	14	2.5 (≈ 3.5 µM)	> 16	20	–	–	–	–	–
Cc1ccc(-c2cc(CN3CCN(c4ccc(N5C[C@H](Cn6cc(-c7ccccn7)nn6)OC5=O)cc4F)CC3)c(C)n2-c2ccc(Cl)c(Cl)c2)cc1	8 (≈ 10.6 µM)	> 40	> 40	–	4 (≈ 5.32 µM)	–	2.5 (≈ 3.33 µM)	> 40	–	1 (≈ 1.33 µM)	16 (≈ 21.3 µM)	–	–	–	–	–	–
Cc1c(CN2CCN(c3ccc(N4C[C@H](Cn5cc(-c6ccccn6)nn5)OC4=O)cc3F)CC2)cc(-c2ccc(Cl)c(F)c2)n1-c1ccc(OC(F)(F)F)cc1	> 30	9 (≈ 11.2 µM)	> 40	–	4 (≈ 4.97 µM)	–	8 (≈ 9.94 µM)	> 40	–	16 (≈ 19.9 µM)	> 16	–	>10	37.7	> 40	–	–
Cc1c(CN2CCN(c3ccc(N4C[C@H](Cn5cc(-c6ccccn6)nn5)OC4=O)cc3F)CC2)cc(-c2ccc(F)cc2F)n1-c1ccc(F)cc1	0.5 (≈ 0.692 µM)	6 (≈ 8.3 µM)	> 40	40	4 (≈ 5.53 µM)	36	3 (≈ 4.15 µM)	> 40	24	1 (≈ 1.38 µM)	16 (≈ 22.1 µM)	39	>10	31.9	> 40	–	–
Cc1ccccc1-c1cc(CN2CCN(c3ccc(N4C[C@H](Cn5cc(-c6ccccn6)nn5)OC4=O)cc3F)CC2)c(C)n1-c1ccc(F)c(F)c1	> 30	5 (≈ 6.96 µM)	> 40	–	4 (≈ 5.56 µM)	–	> 30	> 40	–	12 (≈ 16.7 µM)	16 (≈ 22.3 µM)	–	>10	40	> 40	–	–
Cc1c(CN2CCN(c3ccc(N4C[C@H](Cn5cc(-c6ccccn6)nn5)OC4=O)cc3F)CC2)cc(-c2ccc(F)cc2F)n1-c1cc(F)ccc1Br	–	–	–	–	–	–	–	–	–	–	–	–	>10	43.9	> 40	–	–
Cc1c(CN2CCN(c3ccc(N4C[C@H](Cn5cc(-c6cncn6C)nn5)OC4=O)cc3F)CC2)cc(-c2ccc(C(C)C)cc2)n1-c1ccc(F)cc1F	8 (≈ 10.7 µM)	> 30	> 40	–	4 (≈ 5.33 µM)	–	> 30	> 40	–	> 30	4 (≈ 5.33 µM)	–	>10	44.7	> 40	–	–
Cc1c(CN2CCN(c3ccc(N4C[C@H](Cn5cc(-c6cncn6C)nn5)OC4=O)cc3F)CC2)cc(-c2ccc(F)cc2F)n1-c1ccc(F)cc1	16 (≈ 22 µM)	> 30	> 40	–	> 6.25	–	> 30	> 40	–	> 30	16 (≈ 22 µM)	–	–	–	–	–	–
Cc1ccccc1-c1cc(CN2CCN(c3ccc(N4C[C@H](Cn5cc(-c6cncn6C)nn5)OC4=O)cc3F)CC2)c(C)n1-c1ccc(F)c(F)c1	10 (≈ 13.9 µM)	> 30	> 40	–	> 6.25	–	10 (≈ 13.9 µM)	> 40	–	> 30	> 16	–	–	–	–	–	–
CC(=O)NC[C@H]1CN(c2ccc(N3CCOCC3)c(F)c2)C(=O)O1 [LINEZOLID]	1.5 (≈ 4.45 µM)	0.5 (≈ 1.48 µM)	–	–	1 (≈ 2.96 µM)	–	1 (≈ 2.96 µM)	–	–	0.5 (≈ 1.48 µM)	4 (≈ 11.9 µM)	–	–	–	–	20	18
CO[C@H]1/C=C/O[C@@]2(C)Oc3c(C)c(O)c4c(O)c(c(/C=N/N5CCN(C)CC5)c(O)c4c3C2=O)NC(=O)/C(C)=C\C=C\[C@H](C)[C@H](O)[C@@H](C)[C@@H](O)[C@@H](C)[C@H](OC(C)=O)[C@@H]1C [RIFAMPIN]	–	–	–	–	0.2 (≈ 0.243 µM)	–	–	–	–	–	2 (≈ 2.43 µM)	–	–	–	–	–	–
